Paper PMC12800297 (Communications Chemistry, 2025)
Entries after “also recorded” stand apart in the source; their conditions may differ.

Columns and labels:
[1] = test system: A2AR (thermostabilized A2AR-BRIL); assay: MIDAS equilibrium dialysis with LC-MS metabolite screen; format: binding, human; conditions: p < 0.05, Supplementary Fig. 2a
A2AR-ΔCTD = A2AR-ΔCTD (Homo sapiens, UniProt P29274, N154A); assay: Competition fluorescence polarization; format: binding
In short: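 Receptor was preincubated with metabolite for 10 min, then mixed with fluorescent NECA (10 nM final) for 10 min at room temperature with gentle shaking. Fluorescence polarization was read.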

A2AR [2] = target: T1, A2AR (Homo sapiens, UniProt P29274, N154A); assay: GTP hydrolysis assay; format: biochemical; conditions: for Inhibition screen: metabolites at 100 μM, with adenosine, replicates, 100 µM
[3] = test system: HEK293 cells stably expressing A2AR; assay: HTRF cAMP detection assay, inhibition of adenosine-induced cAMP production; format: cell-based, human; conditions: for inhibition of adenosine-induced cAMP production: concentration-dependent assay
A2AR [4] = target: T1, A2AR; assay: GTP hydrolysis assay; format: biochemical; conditions: for agonist efficacy: GTP hydrolysis assay; for fold decrease/reduction in potency compared to adenosine: GTP hydrolysis assay EC50 values; for Activation screen: metabolites at 10 μM, replicates
[5] = test system: HEK293 cells stably expressing A2AR; assay: HTRF cAMP detection assay, agonist activation; format: cell-based, human
A2AR [6] = target: T1, A2AR; assay: Differential scanning fluorimetry; format: binding; conditions: dose-response DSF
A2AR H75A = A2AR H75A (Homo sapiens, UniProt P29274, H75A/N154A); assay: GTP hydrolysis inhibition comparison, A2AR mutant; format: biochemical; conditions: 20 µM PGD2, Supplementary Fig. 10
A2AR Q163E/H75A = A2AR Q163E/H75A (Homo sapiens, UniProt P29274, H75A/N154A/Q163E); assay: GTP hydrolysis inhibition comparison, A2AR mutant; format: biochemical; conditions: 20 µM PGD2, Supplementary Fig. 10
A2AR K233A = A2AR K233A (Homo sapiens, UniProt P29274, K233A/N154A); assay: GTP hydrolysis inhibition comparison, A2AR mutant; format: biochemical; conditions: 20 µM PGD2, Supplementary Fig. 10
A2AR V84 to alanine = conditions: V84 mutated to alanine; cited from earlier work
A2AR H278 to alanine = conditions: H278 mutated to alanine; cited from earlier work

T1 sequence (P29274 8-316 N154A): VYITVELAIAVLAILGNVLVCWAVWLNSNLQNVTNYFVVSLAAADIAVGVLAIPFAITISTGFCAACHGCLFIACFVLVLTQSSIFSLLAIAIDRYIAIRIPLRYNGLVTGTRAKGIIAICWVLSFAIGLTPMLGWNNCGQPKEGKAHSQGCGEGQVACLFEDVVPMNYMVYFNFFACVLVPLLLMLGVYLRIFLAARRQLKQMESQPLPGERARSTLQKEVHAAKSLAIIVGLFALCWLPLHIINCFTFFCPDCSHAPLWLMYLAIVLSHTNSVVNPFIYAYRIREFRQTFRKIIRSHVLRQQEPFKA
Chain of A2AR-ΔCTD (P29274 8-316 N154A): as above
Chain of A2AR K233A (P29274 8-316 N154A/K233A): as the sequence (P29274 8-316 N154A) above, with K226A counted along it
Chain of A2AR H75A (P29274 8-316 H75A/N154A): as the sequence (P29274 8-316 N154A) above, with H68A counted along it
Chain of A2AR Q163E/H75A (P29274 8-316 H75A/N154A/Q163E): as the sequence (P29274 8-316 N154A) above, with H68A, Q156E counted along it

## CCCCC[C@H](O)/C=C/[C@H]1[C@H](O)CC(=O)[C@@H]1C/C=C\CCCC(=O)O [PGE2]
[1]
  MIDAS enrichment, statistical significance: significantly enriched
A2AR-ΔCTD; 500 µM prostaglandin
  effect on affinity of fluorescently labeled NECA to A2AR: none of the three prostaglandins – PGI2, PGE2, and PGD2 were able to displace a fluorescently-labeled orthosteric ligand
A2AR [2]
  Inhibition screen: no effect
[3]
  inhibition of adenosine-induced cAMP production: no significant effect

## Nc1ncnc2c1ncn2[C@H]1C[C@H](O)[C@@H](CO)O1 [DA, 2’-deoxyadenosine]
[1]
  MIDAS enrichment, statistical significance: did not meet the statistical significance threshold
A2AR-ΔCTD; 100 µM SAH or DA
  effect on affinity of fluorescently labeled NECA to A2AR: reduced the affinity of NECA
A2AR [4]
  EC50: 15 µM
  agonist efficacy: full agonists
  fold decrease/reduction in potency compared to adenosine: > 800 fold
  Activation screen: activated A2AR; also recorded: sub-maximal activation
[5]; cell-based cAMP detection assay, Supplementary Fig. 12c
  A2AR activation in HEK293 cells: required millimolar concentrations for activation

## CCCCC[C@H](O)/C=C/[C@H]1C(=O)C[C@H](O)[C@@H]1C/C=C\CCCC(=O)O [PGD2, prostaglandin D2]
[1]
  MIDAS enrichment, statistical significance: significantly enriched
A2AR [6]
  effect on melting temperature (Tm) of A2AR: concentration-dependent increase in the melting temperature (Tm)
A2AR-ΔCTD; 500 µM prostaglandin
  effect on affinity of fluorescently labeled NECA to A2AR: none of the three prostaglandins – PGI2, PGE2, and PGD2 were able to displace a fluorescently-labeled orthosteric ligand
A2AR [2]; 500 μM PGD2, saturating adenosine up to 100 µM
  inhibition of A2AR in competition activity assay: sustained inhibition; also recorded: near-complete inhibition
A2AR [2]; IC50, dose-response assay, Supplementary Fig. 5a
  IC50: 180 µM
A2AR [2]
  Inhibition screen: completely inhibiting A2AR activity
[3]; HTRF cAMP vs GTP hydrolysis
  fold increase in the IC50 in cell-based assay relative to protein-based assay: approximately 8 fold
[3]
  inhibition of adenosine-induced cAMP production: near-complete inhibition
A2AR H75A
  change of PGD2-mediated inhibition by mutation: comparatively no effect
A2AR Q163E/H75A
  change of PGD2-mediated inhibition by mutation: minor reduction of inhibition
A2AR K233A
  change of PGD2-mediated inhibition by mutation: no change

## CCCCC[C@H](O)/C=C/[C@@H]1[C@H]2C/C(=C/CCCC(=O)O)O[C@H]2C[C@H]1O [PGI2]
[1]
  MIDAS enrichment, statistical significance: significantly enriched
A2AR-ΔCTD; 500 µM prostaglandin
  effect on affinity of fluorescently labeled NECA to A2AR: none of the three prostaglandins – PGI2, PGE2, and PGD2 were able to displace a fluorescently-labeled orthosteric ligand
A2AR [2]
  Inhibition screen: no effect

## CN(C)c1ncnc2nc[nH]c12 [DMAP, dimethylaminopurine]
[1]
  MIDAS enrichment, statistical significance: significantly enriched

## Nc1ncnc2[nH]cnc12 [Adenine]
[1]
  MIDAS enrichment, statistical significance: significantly enriched

## Nc1ncnc2c1ncn2[C@@H]1O[C@H](CSCC[C@H](N)C(=O)O)[C@@H](O)[C@H]1O [SAH, S-adenosyl-L-homocysteine]
[1]
  MIDAS enrichment, statistical significance: did not meet the statistical significance threshold
A2AR-ΔCTD; 100 µM SAH or DA
  effect on affinity of fluorescently labeled NECA to A2AR: reduced the affinity of NECA
A2AR [4]
  EC50: 5 µM
  agonist efficacy: full agonists
  fold decrease/reduction in potency compared to adenosine: > 250 fold
  Activation screen: activated A2AR; also recorded: sub-maximal activation
[5]; Homo sapiens, HEK293
  EC50: ~5 µM

## CCNC(=O)[C@H]1O[C@@H](n2cnc3c(N)nc(NCCc4ccc(CCC(=O)O)cc4)nc32)[C@H](O)[C@@H]1O [CGS21680]
A2AR V84 to alanine
  reduction in binding: > 98%
A2AR H278 to alanine
  reduction in binding: > 98%
